{"data": "Experimental data collected from several papers", "cell line": "HCT-116", "read-out": "cell growth or viability"}
{"SMILES": "O=P1(C2CCCCC2)CCCCC1", "assay": "MTT", "conditions": "72 h", "IC50": "13.8 µM"}
{"SMILES": "Cc1cccc(N=C2C(=O)N(Cc3ccc(Br)cc3)c3ccccc32)c1", "assay": "MTT", "conditions": "48 h", "IC50": "8.21 µM"}
{"SMILES": "FC(F)(F)c1ccc(-c2cc(CNc3cccc4cccnc34)on2)cc1", "assay": "MTS", "conditions": "72 h", "IC50": "> 100 µM"}
{"SMILES": "CC(C)c1cccc(C(C)C)c1N=C1C(=O)N(Cc2ccccc2)c2ccccc21", "assay": "MTT", "conditions": "48 h", "IC50": "11.7 µM"}
{"SMILES": "Cc1cccc([N+](=O)[O-])c1N=C1SCC(=O)N1c1nnc(-c2ccc(C(F)(F)F)cc2N=C2SCC(=O)N2c2c(C)cccc2[N+](=O)[O-])s1", "assay": "MTT", "IC50": "61.2 µM"}
{"SMILES": "O=C1/C(=C/c2ccc([N+](=O)[O-])cc2[N+](=O)[O-])NC(=S)N1c1ccccc1", "assay": "MTT", "IC50": "98.5 µg/mL"}
{"SMILES": "CC(C)c1cccc(C(C)C)c1N=C1C(=O)N(Cc2ccc(Br)cc2)c2ccccc21", "assay": "MTT", "conditions": "48 h", "IC50": "37.4 µM"}
{"SMILES": "COc1cccc2c1C(=O)c1c(O)c3c(c(O)c1C2=O)C[C@@](O)(C(=O)CO)C[C@@H]3O[C@H]1C[C@H](N)[C@H](O)[C@H](C)O1", "conditions": "96 h", "IC50": "0.00382 µM"}
{"SMILES": "CC(C)c1cccc(C(C)C)c1N=C1C(=O)N(Cc2cccc(Cl)c2)c2ccccc21", "assay": "MTT", "conditions": "48 h", "IC50": "22.4 µM"}
{"SMILES": "Clc1ccc(-c2cc(CNc3cccc4cccnc34)on2)c(Cl)c1", "assay": "MTS", "conditions": "72 h", "IC50": "> 100 µM"}
{"SMILES": "O=C1C(=Nc2ccc(Cl)cc2Br)c2ccccc2N1Cc1ccc(Br)cc1", "assay": "MTT", "conditions": "48 h", "IC50": "0.6 µM"}
{"SMILES": "Clc1ccc(Cn2nc(-c3nc(-c4ccccc4)no3)c3ccccc32)c(Cl)c1", "conditions": "48 h", "IC50": "324 µM"}
{"SMILES": "Cc1cc(NS(=O)(=O)c2ccc(NC(=O)/C(C#N)=C/c3ccc(N4CCOCC4)cc3)cc2)no1", "assay": "MTT", "conditions": "48 h", "IC50": "67.8 µM"}
{"SMILES": "O=C1C(=Nc2ccccc2I)c2ccccc2N1Cc1ccc([N+](=O)[O-])cc1", "assay": "MTT", "conditions": "48 h", "IC50": "1.7 µM"}
{"SMILES": "O=C(CSc1nc2ccccc2s1)N/N=C/c1ccc(OCC(=O)Nc2cccc(Cl)c2)cc1", "assay": "MTS", "conditions": "72 h", "IC50": "> 100 µM"}
{"SMILES": "O=[N+]([O-])c1cc(Br)c(O)c(C=NNc2ccc(Br)cc2)c1", "assay": "MTT", "conditions": "24 h", "IC50": "15.3 µM"}
{"SMILES": "O=c1cc(OCc2cc(-c3ccc(C(F)(F)F)cc3)no2)c2ccccc2o1", "assay": "MTS", "conditions": "72 h", "IC50": "> 100 µM"}
{"SMILES": "O=C1C(=Nc2ccc(Cl)cc2Br)c2ccccc2N1Cc1ccc([N+](=O)[O-])cc1", "assay": "MTT", "conditions": "48 h", "IC50": "24.9 µM"}
{"SMILES": "Cc1cccc(NC(=O)Cn2cc(COc3ncnc4[nH]cnc34)nn2)c1", "assay": "MTT", "IC50": "55.3 µM"}
{"SMILES": "Cc1cc(C)n(Cn2ccnc2)n1", "assay": "MTT", "conditions": "24 h", "IC50": "21.3 µM"}
{"SMILES": "Cc1cc2c(C(=O)O)cccc2n1-c1nc2c(c(NCc3ccccc3)n1)CCCN2", "assay": "ATP luminescence", "conditions": "72 h", "IC50": "0.4 µM"}
{"SMILES": "Fc1ccc2c(-c3nnc(Cc4ccccc4)s3)nn(Cc3ccccc3)c2c1", "conditions": "48 h", "IC50": "73.9 µM"}
{"SMILES": "O=C1CS/C(=N\\c2ccc(F)cc2O)N1c1nnc(-c2ccc(C(F)(F)F)cc2/N=C2\\SCC(=O)N2c2ccc(F)cc2O)s1", "assay": "MTT", "IC50": "17.2 µM"}
{"SMILES": "Cc1c2c(nn1C)CSCc1cc(n(C)n1)CSc1cc(c3ccccc3c1)OCCCc1c(C(=O)O)n(C)c3c-2c(Cl)ccc13", "assay": "CCK-8", "IC50": "25 µM"}
{"SMILES": "O=[N+]([O-])c1cc(Br)c(O)c(C=NNc2ccc(C(F)(F)F)cc2)c1", "assay": "MTT", "conditions": "24 h", "IC50": "9.42 µM"}
{"SMILES": "CN1CCc2c(c3ccccc3n2Cc2ccc(C(=O)NO)cc2)C1", "assay": "CCK-8", "conditions": "48 h", "IC50": "12 µM"}
{"SMILES": "COc1cccc(N=C2SCC(=O)N2c2nnc(-c3ccc(C(F)(F)F)cc3N=C3SCC(=O)N3c3cccc(OC)c3)s2)c1", "assay": "MTT", "IC50": "71.4 µM"}
{"SMILES": "CC(=O)OC[C@H]1O[C@@H](n2cc(Cn3c(C(=O)/C=C/c4ccc(F)cc4)nc4ccccc43)nn2)[C@H](OC(C)=O)[C@@H](OC(C)=O)[C@H]1OC(C)=O", "assay": "LDH", "conditions": "48 h", "IC50": "6.49 µM"}
{"SMILES": "N#Cc1ccc(-c2cc(COc3cc(C(F)(F)F)nc4ccccc34)on2)cc1", "assay": "MTS", "conditions": "72 h", "IC50": "> 100 µM"}
{"SMILES": "Fc1ccc2c(-c3nnc(Cc4ccccc4)[nH]3)nn(Cc3ccc(Cl)cc3Cl)c2c1", "conditions": "48 h", "IC50": "22 µM"}
{"SMILES": "O=C(C=Cc1cccs1)c1ccc(OCCCCOc2ccc(C(=O)C=Cc3cccs3)cc2)cc1", "assay": "MTT", "conditions": "48 h", "IC50": "356 µM"}
{"SMILES": "CC(C)c1ccc(/C=C2\\N=C(SCC(=O)c3ccccc3)N(c3ccccc3)C2=O)cc1", "assay": "MTT", "IC50": "83.7 µg/mL"}
{"SMILES": "O=C(C=Cc1ccc(OCCCOc2ccc(C=CC(=O)c3cccs3)cc2)cc1)c1cccs1", "assay": "MTT", "conditions": "48 h", "IC50": "120 µM"}
{"SMILES": "CNC(=S)N/N=C/c1cccc2cc3ccccc3nc12", "assay": "MTT", "conditions": "48 h", "IC50": "21.8 µM"}
{"SMILES": "CC(=O)c1nc2ccccc2n1Cc1cn([C@@H]2O[C@H](CO)[C@H](O)[C@H](O)[C@H]2O)nn1", "assay": "LDH", "conditions": "48 h", "IC50": "8.68 µM"}
{"SMILES": "CCCNC(=S)N/N=C/c1cccc2cc3ccccc3nc12", "assay": "MTT", "conditions": "48 h", "IC50": "43.3 µM"}
{"SMILES": "COc1ccc(N(Cc2csc(-c3ccc(C)cc3)n2)C(=O)CCCCCC(=O)NO)cc1", "assay": "MTT", "conditions": "72 h", "IC50": "1.19 µM"}
{"SMILES": "Cc1cc2c(C(N)=O)cccc2n1-c1nc2c(c(NCc3cccnc3)n1)CCCN2", "assay": "ATP luminescence", "conditions": "72 h", "IC50": "1 µM"}
{"SMILES": "O=C1CS/C(=N\\c2cc(C(F)(F)F)ccc2-c2nnc(N3C(=O)CS/C3=N\\c3ccc(F)c(O)c3)s2)N1c1ccc(F)c(O)c1", "assay": "MTT", "IC50": "21.2 µM"}
{"SMILES": "O=[N+]([O-])c1ccc(O)c(C=NNc2ccc(C(F)(F)F)cc2)c1", "assay": "MTT", "conditions": "24 h", "IC50": "11.3 µM"}
{"SMILES": "Cc1cc2c(C(N)=O)cccc2n1-c1nc2c(c(OCc3ccccc3)n1)CCCN2", "assay": "ATP luminescence", "conditions": "72 h", "IC50": "3.4 µM"}
{"SMILES": "Cc1nnc(-c2nn(Cc3ccc(Cl)cc3Cl)c3ccccc23)o1", "conditions": "48 h", "IC50": "48.4 µM"}
{"SMILES": "c1ccc(-c2cc(CNc3cccc4cccnc34)on2)nc1", "assay": "MTS", "conditions": "72 h", "IC50": "> 100 µM"}
{"SMILES": "O=C1C(=Nc2ccc(Cl)cc2)c2ccccc2N1Cc1ccc(Br)cc1", "assay": "MTT", "conditions": "48 h", "IC50": "21.4 µM"}
